From ChEMBL document CHEMBL3351360, “Design and Synthesis of Orally Bioavailable Benzimidazole Reverse Amides as Pan RAF Kinase Inhibitors” (ACS Med Chem Lett, 2014)
In brackets after ≈: the same amount, converted by molar mass. Activity calls are given as the source filed them. The rule behind the calls is not given here.

How the values were obtained:
[1] = target: Serine/threonine-protein kinase B-raf (Homo sapiens, UniProt P15056); assay: Inhibition of BRAF (unknown origin)-mediated ERK phosphorylation by cell-based assay
Sequence of Serine/threonine-protein kinase B-raf (Homo sapiens, UniProt P15056) (P15056 whole entry): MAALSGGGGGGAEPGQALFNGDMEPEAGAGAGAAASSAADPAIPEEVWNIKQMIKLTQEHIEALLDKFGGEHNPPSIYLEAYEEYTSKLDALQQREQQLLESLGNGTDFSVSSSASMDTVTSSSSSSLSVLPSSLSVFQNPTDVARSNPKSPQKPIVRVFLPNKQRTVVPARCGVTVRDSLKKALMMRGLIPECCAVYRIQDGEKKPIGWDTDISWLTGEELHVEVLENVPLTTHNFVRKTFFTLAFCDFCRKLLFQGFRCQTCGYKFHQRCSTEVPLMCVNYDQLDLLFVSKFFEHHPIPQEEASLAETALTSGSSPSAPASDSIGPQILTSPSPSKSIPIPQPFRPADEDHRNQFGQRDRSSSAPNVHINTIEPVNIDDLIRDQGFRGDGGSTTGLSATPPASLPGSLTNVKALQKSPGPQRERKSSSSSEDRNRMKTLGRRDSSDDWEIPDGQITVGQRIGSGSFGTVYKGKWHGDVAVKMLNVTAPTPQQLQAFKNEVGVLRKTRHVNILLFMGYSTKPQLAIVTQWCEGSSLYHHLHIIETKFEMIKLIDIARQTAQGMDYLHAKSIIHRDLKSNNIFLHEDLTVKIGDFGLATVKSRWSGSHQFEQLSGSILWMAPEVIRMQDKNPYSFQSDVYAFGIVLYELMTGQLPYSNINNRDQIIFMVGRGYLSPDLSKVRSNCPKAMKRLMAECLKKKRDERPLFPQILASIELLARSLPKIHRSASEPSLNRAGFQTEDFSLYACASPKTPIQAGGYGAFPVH

[2] = target: Cytochrome P450 3A4 (Homo sapiens, UniProt P08684); assay: Inhibition of CYP3A4 (unknown origin); assay type: ADME
Sequence of Cytochrome P450 3A4 (P08684 whole entry): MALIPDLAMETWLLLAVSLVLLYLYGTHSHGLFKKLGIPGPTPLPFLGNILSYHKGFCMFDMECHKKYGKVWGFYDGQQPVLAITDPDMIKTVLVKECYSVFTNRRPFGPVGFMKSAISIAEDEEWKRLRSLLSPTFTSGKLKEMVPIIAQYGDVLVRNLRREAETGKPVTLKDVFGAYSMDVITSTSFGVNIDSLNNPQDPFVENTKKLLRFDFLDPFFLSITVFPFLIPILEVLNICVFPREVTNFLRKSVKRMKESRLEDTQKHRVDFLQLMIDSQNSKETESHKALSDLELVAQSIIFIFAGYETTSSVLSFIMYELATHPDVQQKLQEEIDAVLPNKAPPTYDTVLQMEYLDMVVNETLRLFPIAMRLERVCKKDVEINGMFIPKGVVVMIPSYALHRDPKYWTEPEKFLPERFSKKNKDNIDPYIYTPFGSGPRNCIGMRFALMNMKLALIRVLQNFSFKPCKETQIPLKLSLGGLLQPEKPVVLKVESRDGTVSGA

[3] = target: Serine/threonine-protein kinase B-raf (Homo sapiens, UniProt P15056, V600E); assay: Inhibition of BRAF V600E mutant (unknown origin)
Sequence of Serine/threonine-protein kinase B-raf (Homo sapiens, UniProt P15056, V600E) (P15056 2-766 V600E limits assumed): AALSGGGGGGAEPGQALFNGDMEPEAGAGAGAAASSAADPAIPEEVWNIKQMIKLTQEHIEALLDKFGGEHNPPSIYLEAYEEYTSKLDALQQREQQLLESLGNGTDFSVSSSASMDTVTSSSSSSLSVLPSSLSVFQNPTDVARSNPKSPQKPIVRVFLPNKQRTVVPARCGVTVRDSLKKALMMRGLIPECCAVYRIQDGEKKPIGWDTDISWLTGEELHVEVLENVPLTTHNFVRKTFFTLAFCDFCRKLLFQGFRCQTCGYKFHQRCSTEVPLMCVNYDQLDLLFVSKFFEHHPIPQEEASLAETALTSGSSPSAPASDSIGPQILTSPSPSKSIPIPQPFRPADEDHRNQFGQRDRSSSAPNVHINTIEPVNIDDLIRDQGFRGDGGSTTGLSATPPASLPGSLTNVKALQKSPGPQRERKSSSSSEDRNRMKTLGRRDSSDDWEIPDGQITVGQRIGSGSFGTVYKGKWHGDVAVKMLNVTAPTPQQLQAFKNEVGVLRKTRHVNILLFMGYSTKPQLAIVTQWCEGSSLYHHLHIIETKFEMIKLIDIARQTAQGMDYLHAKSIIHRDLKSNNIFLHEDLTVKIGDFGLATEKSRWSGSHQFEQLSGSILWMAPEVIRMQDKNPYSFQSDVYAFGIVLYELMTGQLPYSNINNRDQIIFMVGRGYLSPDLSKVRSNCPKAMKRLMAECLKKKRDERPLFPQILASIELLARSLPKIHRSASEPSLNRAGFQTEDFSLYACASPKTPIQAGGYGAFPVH

[4] = Stability in mouse plasma assessed as compound remaining at 1 uM at 37 degC after 45 mins; assay type: ADME, cell-free; settings: read-out: Stability
[5] = test system: HT-29; assay: Inhibition of ERK phosphorylation in human HT-29 cells harboring B-RAF V600E mutant xenografted in nude mouse at 30 to 100 mg/kg/day for 16 days measured 4 to 24 hrs post final dose by Western blot analysis relative to control; assay type: functional, organism-based; settings: TDE = time-dependent effect
How it was run: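 HT29 (BRAF V600E) subcutaneous xenografts in nude mice were dosed orally once daily in 5 mM citrate vehicle at 30 or 100 mg/kg. Tumors were harvested 4 and 24 h after the final dose. Lysates were analysed by Western blot for pERK and total ERK.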

[6] = Oral bioavailability in rat at 10 mg/kg as single dose; assay type: ADME, organism-based; settings: in vivo
How it was run: (§1)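 Rats received a single oral dose of 10 mg/kg. Clearance, volume of distribution, half-life and oral bioavailability were derived from the plasma PK profile.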

[7] = test system: HT-29; assay: Antitumor activity against human HT-29 cells harboring B-RAF V600E mutant xenografted in nude mouse assessed as tumor growth inhibition at 10 mg/kg/day for […] relative to control; assay type: functional
How it was run: (§2)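 Nude mice received subcutaneous HT29 (BRAF V600E) colorectal cells at 3×10^6 cells/mouse, and tumors were established over 10 days. Mice were then randomized into 4 groups and dosed orally once daily with vehicle (5 mM citrate) or compound at 10, 30 or 100 mg/kg for 17 days. Tumor growth is given as ΔT/ΔC, and body weight was monitored.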

[8] = target: Voltage-gated inwardly rectifying potassium channel KCNH2 (Homo sapiens, UniProt Q12809); assay: Inhibition of human ERG
[9] = test system: HT-29; assay: Antitumor activity against human HT-29 cells harboring B-RAF V600E mutant xenografted in nude mouse assessed as tumor growth inhibition at 30 mg/kg/day […] relative to control; assay type: functional; how it was run: as §2
[10] = target: Platelet-derived growth factor receptor (Homo sapiens, UniProt P09619+P16234); assay: Inhibition of PDGFR (unknown origin); assay type: protein-complex assay
[11] = test system: Mus musculus; assay: Toxicity in human HT-29 cells harboring B-RAF V600E mutant xenografted nude mouse assessed as body weight loss at 10 mg/kg/day for […] relative to control; assay type: organism-based; settings: in vivo; how it was run: as §2
[12] = test system: Rattus norvegicus; assay: Volume of distribution in rat at 10 mg/kg, po as single dose; assay type: ADME, organism-based; parameters: dose 10 mg/kg, route oral; settings: in vivo; how it was run: as §1
[13] = target: Vascular endothelial growth factor receptor (Homo sapiens, UniProt P17948+P35916+P35968); assay: Inhibition of VEGFR (unknown origin); assay type: protein assay
[14] = test system: Mus musculus; assay: Toxicity in human HT-29 cells harboring B-RAF V600E mutant xenografted nude mouse assessed as body weight loss at 30 mg/kg/day […] relative to control; assay type: organism-based; settings: in vivo; how it was run: as §2
[15] = target: Macrophage colony-stimulating factor 1 receptor (Homo sapiens, UniProt P07333); assay: Inhibition of CSF1R kinase (unknown origin)
Sequence of Macrophage colony-stimulating factor 1 receptor (P07333 whole entry): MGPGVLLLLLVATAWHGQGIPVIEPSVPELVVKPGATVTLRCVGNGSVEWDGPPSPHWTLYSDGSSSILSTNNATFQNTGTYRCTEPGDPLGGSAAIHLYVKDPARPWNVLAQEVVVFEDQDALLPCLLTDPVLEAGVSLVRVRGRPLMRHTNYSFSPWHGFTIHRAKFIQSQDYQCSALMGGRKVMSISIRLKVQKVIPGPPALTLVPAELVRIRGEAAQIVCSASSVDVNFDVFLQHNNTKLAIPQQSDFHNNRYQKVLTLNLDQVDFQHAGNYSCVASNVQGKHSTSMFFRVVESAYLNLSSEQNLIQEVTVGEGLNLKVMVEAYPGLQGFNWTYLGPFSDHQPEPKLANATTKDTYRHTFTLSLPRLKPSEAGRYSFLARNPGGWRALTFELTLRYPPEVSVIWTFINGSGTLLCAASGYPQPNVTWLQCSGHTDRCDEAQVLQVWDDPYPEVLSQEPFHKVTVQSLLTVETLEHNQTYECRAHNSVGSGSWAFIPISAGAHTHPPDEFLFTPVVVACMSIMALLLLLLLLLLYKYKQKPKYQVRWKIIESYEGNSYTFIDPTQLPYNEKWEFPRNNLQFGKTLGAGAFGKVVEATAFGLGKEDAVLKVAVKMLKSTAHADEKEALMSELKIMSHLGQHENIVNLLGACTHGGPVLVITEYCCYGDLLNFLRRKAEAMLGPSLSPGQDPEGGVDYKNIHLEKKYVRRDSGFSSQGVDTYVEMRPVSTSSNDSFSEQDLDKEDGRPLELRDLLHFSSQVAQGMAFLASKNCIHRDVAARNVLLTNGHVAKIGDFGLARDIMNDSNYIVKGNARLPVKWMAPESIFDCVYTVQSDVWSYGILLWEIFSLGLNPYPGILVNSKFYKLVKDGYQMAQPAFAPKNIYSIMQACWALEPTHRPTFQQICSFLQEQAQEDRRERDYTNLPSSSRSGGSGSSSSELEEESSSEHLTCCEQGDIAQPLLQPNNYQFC

[16] = target: Proto-oncogene tyrosine-protein kinase Src (Homo sapiens) (UniProt P12931); assay: Inhibition of SRC (unknown origin)
Sequence of Proto-oncogene tyrosine-protein kinase Src (Homo sapiens) (P12931 2-536 limits assumed): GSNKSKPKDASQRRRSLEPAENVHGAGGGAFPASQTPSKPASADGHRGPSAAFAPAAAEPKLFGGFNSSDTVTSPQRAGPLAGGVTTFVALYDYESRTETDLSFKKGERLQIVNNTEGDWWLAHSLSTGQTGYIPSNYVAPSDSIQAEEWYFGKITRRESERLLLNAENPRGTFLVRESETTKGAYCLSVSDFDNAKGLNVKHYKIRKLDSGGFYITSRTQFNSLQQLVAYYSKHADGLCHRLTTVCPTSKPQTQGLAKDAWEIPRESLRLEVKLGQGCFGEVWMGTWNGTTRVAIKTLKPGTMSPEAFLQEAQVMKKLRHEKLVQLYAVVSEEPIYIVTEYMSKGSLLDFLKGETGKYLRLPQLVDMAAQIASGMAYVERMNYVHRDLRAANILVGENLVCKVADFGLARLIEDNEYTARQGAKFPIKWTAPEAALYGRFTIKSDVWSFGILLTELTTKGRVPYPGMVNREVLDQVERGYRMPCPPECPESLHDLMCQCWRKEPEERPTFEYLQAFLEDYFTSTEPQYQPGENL

[17] = test system: HT-29; assay: Antitumor activity against human HT-29 cells harboring B-RAF V600E mutant xenografted in nude mouse assessed as tumor growth inhibition at 100 mg/kg/day […] relative to control; assay type: functional; how it was run: as §2
[18] = target: Mast/stem cell growth factor receptor Kit (Homo sapiens, UniProt P10721); assay: Inhibition of c-Kit (unknown origin)
Sequence of Mast/stem cell growth factor receptor Kit (P10721 whole entry): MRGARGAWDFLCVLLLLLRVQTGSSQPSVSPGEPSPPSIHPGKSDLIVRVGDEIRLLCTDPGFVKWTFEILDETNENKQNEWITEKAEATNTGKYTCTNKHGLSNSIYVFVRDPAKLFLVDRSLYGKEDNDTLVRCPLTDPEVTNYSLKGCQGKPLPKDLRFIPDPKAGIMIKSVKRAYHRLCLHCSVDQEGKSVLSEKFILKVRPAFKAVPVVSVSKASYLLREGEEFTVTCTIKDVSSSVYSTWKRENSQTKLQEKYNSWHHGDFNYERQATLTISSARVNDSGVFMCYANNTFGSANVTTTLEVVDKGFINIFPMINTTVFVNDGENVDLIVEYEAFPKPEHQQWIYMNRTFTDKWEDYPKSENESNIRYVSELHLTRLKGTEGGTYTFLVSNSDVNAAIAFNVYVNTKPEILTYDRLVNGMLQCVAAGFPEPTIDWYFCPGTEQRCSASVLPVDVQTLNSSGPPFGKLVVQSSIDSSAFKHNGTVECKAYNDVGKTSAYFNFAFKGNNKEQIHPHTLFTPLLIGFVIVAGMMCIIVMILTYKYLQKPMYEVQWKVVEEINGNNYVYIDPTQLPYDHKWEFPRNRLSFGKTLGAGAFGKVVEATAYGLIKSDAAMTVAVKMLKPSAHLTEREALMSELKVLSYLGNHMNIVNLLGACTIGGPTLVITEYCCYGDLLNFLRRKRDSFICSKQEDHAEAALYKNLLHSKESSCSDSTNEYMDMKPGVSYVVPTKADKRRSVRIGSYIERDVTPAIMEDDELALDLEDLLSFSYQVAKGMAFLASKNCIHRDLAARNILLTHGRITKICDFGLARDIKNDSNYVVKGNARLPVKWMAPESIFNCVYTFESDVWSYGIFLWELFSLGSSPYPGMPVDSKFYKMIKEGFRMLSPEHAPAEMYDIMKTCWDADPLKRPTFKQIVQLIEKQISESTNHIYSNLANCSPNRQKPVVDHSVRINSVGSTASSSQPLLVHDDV

[19] = test system: Mus musculus; assay: Toxicity in human HT-29 cells harboring B-RAF V600E mutant xenografted nude mouse assessed as body weight loss at 100 mg/kg/day […] relative to control; assay type: organism-based; settings: in vivo; how it was run: as §2
[20] = Half life in rat at 10 mg/kg, po as single dose; assay type: ADME, organism-based; parameters: dose 10 mg/kg, route oral; settings: in vivo; how it was run: as §1
[21] = Clearance in rat at 10 mg/kg, po as single dose; assay type: ADME, organism-based; parameters: dose 10 mg/kg, route oral; settings: in vivo; how it was run: as §1
[22] = target: Tyrosine-protein kinase Lck (Homo sapiens, UniProt P06239); assay: Inhibition of LCK (unknown origin)
Sequence of Tyrosine-protein kinase Lck (P06239 whole entry): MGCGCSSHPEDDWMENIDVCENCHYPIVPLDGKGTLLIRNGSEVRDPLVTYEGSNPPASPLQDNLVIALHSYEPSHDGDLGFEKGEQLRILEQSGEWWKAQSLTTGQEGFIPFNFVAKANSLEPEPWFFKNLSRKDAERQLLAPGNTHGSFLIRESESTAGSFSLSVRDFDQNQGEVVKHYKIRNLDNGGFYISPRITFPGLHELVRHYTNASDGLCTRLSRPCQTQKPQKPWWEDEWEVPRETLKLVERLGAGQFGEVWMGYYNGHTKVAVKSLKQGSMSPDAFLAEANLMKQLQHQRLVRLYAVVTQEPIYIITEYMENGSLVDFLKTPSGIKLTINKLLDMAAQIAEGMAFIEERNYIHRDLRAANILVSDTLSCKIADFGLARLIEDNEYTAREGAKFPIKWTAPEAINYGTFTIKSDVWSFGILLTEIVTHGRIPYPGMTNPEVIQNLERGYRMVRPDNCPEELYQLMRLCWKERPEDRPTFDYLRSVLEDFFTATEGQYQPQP

[23] = Solubility of the compound at pH 7; assay type: physicochemical; settings: buffer

Structure (SMILES) | EC50 [1] [nM] | IC50 [3] [nM] | other results
CC(C)N1CCN(CC(=O)Nc2cc(Oc3ccc4c(c3)nc(Nc3cc(C(F)(F)F)ccc3F)n4C)ccn2)CC1 | 100 | 6 | INH [2]: 14 µM
CC(=O)Nc1cc(Oc2ccc3c(c2)nc(Nc2ccc(OC(F)(F)F)cc2)n3C)ccn1 | 100 | 1 | 
CC(=O)Nc1cc(Oc2ccc3c(c2)nc(Nc2cccc(C(C)(C)C)c2)n3C)ccn1 | 40 | 3 | 
CC(=O)Nc1cc(Oc2ccc3c(c2)nc(Nc2cccc(C(F)(F)F)c2)n3C)ccn1 | 400 | 3 | 
CCc1ccc(Nc2nc3cc(Oc4ccnc(NC(C)=O)c4)ccc3n2C)cc1 | 80 | 1 | 
CN1CCC(C(=O)Nc2cc(Oc3ccc4c(c3)nc(Nc3cccc(C(C)(C)C)c3)n4C)ccn2)CC1 | 100 | 10 | 
Cn1c(Nc2cccc(C(C)(C)C)c2)nc2cc(Oc3ccnc(NC(=O)C4CCNCC4)c3)ccc21 | 100 | 7 | 
CC(=O)Nc1cc(Oc2ccc3c(c2)nc(Nc2ccc(C(C)C)cc2)n3C)ccn1 | 90 | 4 | 
CC(=O)Nc1cc(Oc2ccc3c(c2)nc(Nc2cccc(OC(F)(F)F)c2)n3C)ccn1 | 100 | 0.4 | 
CC(=O)Nc1cc(Oc2ccc3c(c2)nc(Nc2ccc(C(C)(C)C)cc2)n3C)ccn1 | 50 | 9 | 

Continued by falling EC50 [1], values first:

EC50 [1] [nM] | IC50 [3] [nM] | Structure (SMILES) | other results
100 | 6 | CCN1CCN(CC(=O)Nc2cc(Oc3ccc4c(c3)nc(Nc3cc(C(F)(F)F)ccc3F)n4C)ccn2)CC1 | inhibition [5]: tde; bioavailability [6]: 40%; T/C [7]: 52%; INH [8]: 2.3 µM; T/C [9]: 72%; IC50 [10]: < 10 nM; Activity [11]: Non-toxic; Vd [12]: 12.737 L/kg; IC50 [13]: < 10 nM; Activity [14]: Non-toxic; IC50 [15]: < 10 nM; inhibition [16]: inactive; T/C [17]: 75%; INH [2]: > 25 µM; remaining at 0.75 h, 1 µM [4]: 1%; IC50 [18]: < 10 nM; Activity [19]: 13%; half-life [20]: 5.67 h; CL/F [21]: 32 mL/min/kg; IC50 [22]: 240 nM
100 | 20 | CC(C)N1CCC(C(=O)Nc2cc(Oc3ccc4c(c3)nc(Nc3cccc(C(C)(C)C)c3)n4C)ccn2)CC1 | solubility [23]: 581 µg/mL (≈ 1070 µM); bioavailability [6]: 15%; Vd [12]: 17.784 L/kg; INH [2]: 3 µM; half-life [20]: 4.18 h; CL/F [21]: 90 mL/min/kg
100 | 2 | CC(C)N1CCC(C(=O)Nc2cc(Oc3ccc4c(c3)nc(Nc3cc(C(F)(F)F)ccc3F)n4C)ccn2)CC1 | bioavailability [6]: 54%; CL/F [21]: 49 mL/min/kg
100 | < 0.4 | CCc1cccc(Nc2nc3cc(Oc4ccnc(NC(C)=O)c4)ccc3n2C)c1 | 
90 | 1 | CC(=O)Nc1cc(Oc2ccc3c(c2)nc(Nc2cc(C(F)(F)F)ccc2F)n3C)ccn1 | 
50 | 4 | CC(=O)Nc1cc(Oc2ccc3c(c2)nc(Nc2ccc(C(F)(F)F)cc2)n3C)ccn1 | remaining at 0.75 h, 1 µM [4]: 100%
50 | < 0.4 | CC(=O)Nc1cc(Oc2ccc3c(c2)nc(Nc2cccc(C(C)C)c2)n3C)ccn1 | 
